Screening results (PubChem BioAssay)
Shown are actives, neighbours in structure and some others; about 3.4% of the full set was active somewhere.
IMP-1 inh = inhibitors of Pseudomonas aeruginosa IMP-1 metallo-beta-lactamase; inhibition, % at 5.6 µM; hit rate 0.45% among 290,000; purified IMP-1, nitrocefin hydrolysis, epi-absorbance fluorescence;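 active means inhibition above the mean plus 3 SD of all compounds in the same screening run, cut at about 4.5% in these data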
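System: purified IMP-1 / Input: IMP-1 dispensed at 0.2 nM / Medium: 50 mM HEPES pH 7.1, 50 µM ZnSO4, 0.05% Brij 35 / Timing: 15 min enzyme–compound preincubation, then 25 min nitrocefin reaction, 25 °C / Technique: plate fluorescence quenching by hydrolysis product, ex 480/em 530 nm / Repeats: singlicate testing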
MEKK2wt PB1 HTS = raises or lowers MEK5 binding to wildtype human MEKK2 PB1 domain | bead flow cytometry, Alexa488-MEK5 binding to MEKK2 WT; actives lie on both sides | binding response (% of control), % at 10 µM | hit rate 1.1% among 290,000; in the data active means binding response below about 67% or above about 130%
VIM-2 inh = inhibitors of Pseudomonas aeruginosa VIM-2 metallo-beta-lactamase; inhibition, % at 5.6 µM; hit rate 0.89% among 290,000; purified VIM-2, nitrocefin hydrolysis, epi-absorbance fluorescence;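 active means inhibition above the mean of all tested compounds plus 3 SD, cutoff set per screening run, cut at about 7.5% in these data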;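 further: red hydrolysis product quenches plate fluorescence so inhibitors raise well fluorescence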
MEKK2 mut-MEK5 = signal of MEK5 binding to mutant human MEKK2 PB1 domain; bead flow cytometry, Alexa488-MEK5 binding to MEKK2 mutant; percent response, % at 10 µM; hit rate 0.35% among 290,000; in the data active means percent response above about 24%, passing the limit was not always enough
MEKK3 PB1 HTS = raises or lowers MEK5 binding to the human MEKK3 PB1 domain. Q99759. bead-based flow cytometry, Alexa488-MEK5 binding to MEKK3; actives lie on both sides; 0 = blocked by unlabeled MEK5, 100 = vehicle. binding response (% of control), % at 10 µM. hit rate 1.4% among 290,000;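 active means binding response more than 3 SD above or below the average of its plate-row segment, actives on both sides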;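 further: Alexa488 bead fluorescence after subtracting the streptavidin-only scavenger bead signal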
Target sequence (Q99759 whole entry, looked up, the tested form may be a part): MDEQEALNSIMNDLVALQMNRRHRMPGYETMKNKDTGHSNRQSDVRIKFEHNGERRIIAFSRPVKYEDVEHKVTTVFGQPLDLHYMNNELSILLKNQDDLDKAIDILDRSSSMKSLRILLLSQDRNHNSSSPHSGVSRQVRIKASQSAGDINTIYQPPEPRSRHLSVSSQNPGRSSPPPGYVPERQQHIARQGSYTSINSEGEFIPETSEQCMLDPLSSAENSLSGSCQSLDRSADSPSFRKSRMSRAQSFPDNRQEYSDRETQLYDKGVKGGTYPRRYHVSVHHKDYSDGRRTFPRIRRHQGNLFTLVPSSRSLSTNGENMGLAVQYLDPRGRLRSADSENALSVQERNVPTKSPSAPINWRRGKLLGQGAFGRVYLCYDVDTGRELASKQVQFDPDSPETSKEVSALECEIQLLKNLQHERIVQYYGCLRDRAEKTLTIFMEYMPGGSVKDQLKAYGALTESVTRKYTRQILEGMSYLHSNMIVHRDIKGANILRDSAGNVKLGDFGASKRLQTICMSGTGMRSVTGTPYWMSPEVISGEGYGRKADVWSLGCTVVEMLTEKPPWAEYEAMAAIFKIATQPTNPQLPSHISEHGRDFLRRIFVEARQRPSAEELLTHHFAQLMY
Numbers stand for hits; i = inactive; nt = not tested or not shown; [ ] = remark or other dose.

SMILES | IMP-1 inh | MEKK2wt PB1 HTS | VIM-2 inh | MEKK2 mut-MEK5 | MEKK3 PB1 HTS
CN(Cc1ccco1)S(=O)(=O)c1nnc(NC(=O)c2ccccc2Cl)s1 | i | i | 9.1 | i | i
C#CC[N+]1(CC#Cc2ccccc2)CCOCC1 | i | i | i | i | i
O=C(NNC(=S)Nc1cccc(C(F)(F)F)c1)c1cccc(Cl)c1 | i | i | i | i | i
O=C1c2ccccc2NC2(CCCC2)N1O | i | i | i | i | i
COc1cc(C2c3c(oc4ccccc4c3=O)C(=O)N2CCN2CCOCC2)cc(OC)c1OC (stereo not drawn) | nt | i | nt | i | i
CCn1c2ccccc2c2cc(NC(=O)CN3CCCC3)ccc21 | i | 139 | i | i | i
O=C(NCCCn1ccnc1)C(=O)NCC1OCCN1S(=O)(=O)c1ccc2c(c1)OCCO2 (stereo not drawn) | 5.1 | i | i | i | i
COc1ccc(N(C(=O)c2snc(C(N)=O)c2N)C(C(=O)NC2CCCC2)c2cccs2)c(OC)c1 (stereo not drawn) | i | i | i | i | i
Cc1cccc(-n2c(C)n[nH]c2=S)c1 | i | i | 8.0 | i | i
CC(=O)N1CCN(Cc2nc3cc([N+](=O)[O-])ccc3n2C)CC1 | i | i | i | i | i
CCN1C(=O)c2cccc3c(S(=O)(=O)Nc4ccccn4)ccc1c23 | i | i | i | i | i
O=C(NN1C(=O)CSC1=S)C(=O)NN1C(=O)CSC1=S | 18 | i | i | i | i
O=C(NCCN1CCOCC1)C1CC(=O)N(c2ccc(F)cc2)C1 (stereo not drawn) | i | i | i | i | i
Cc1ncc(CO)c2c1Oc1nc(-c3ccccc3)nc(SCC(=O)N3CCOCC3)c1C2 | 32 | i | i | i | i
Cc1ccccc1C(=O)Nc1nnc(S(=O)(=O)N(C)Cc2ccco2)s1 | i | i | 9.8 | i | i
COc1cc2c(cc1OC)C(c1ccccc1)CC2=O (stereo not drawn) | 10 | i | i | i | i
Cc1ccc(CSc2ncnc3c2cnn3Cc2ccccc2)cc1C | i | i | i | i | i
Cc1cnn(CCC(=O)NNC(=S)NCC(C)C)c1 | i | i | i | i | i
COc1ccc(/C=C2\Sc3ccc(C(=O)NCCCN4CCCC4)cc3N(C)C2=O)cc1OC | i | 202 | 11 | 35 | i
O=C(O)c1ccc2cccnc2c1O | i | i | 10 | i | i
Cc1cc(C)c(S(=O)(=O)N2CCOC2CNC(=O)C(=O)NCCCn2ccnc2)c(C)c1 (stereo not drawn) | 7.0 | i | i | i | i
CC(C)N(C(=O)CSc1nnc(NC(=O)c2cccs2)s1)C(C)C | i | i | 10.0 | i | i
Cn1cc(CN2CCCC(C(=O)c3ccc(-c4ccccc4)c(F)c3)C2)cn1 (stereo not drawn) | i | i | i | i | i
COc1ccc(-c2c(C(=O)O)c(C(=O)O)c3n2CCC3)cc1 | i | i | 11 | i | i
CCOc1ccccc1-c1c2cc(O)c(=O)cc-2oc2cc(O)c(O)cc12 | 6.8 | 166 | i | 51 | 137
SMILES | IMP-1 inh | MEKK2wt PB1 HTS | VIM-2 inh | MEKK2 mut-MEK5 | MEKK3 PB1 HTS
CC1N(C)c2cc(NC(=O)c3ccco3)ccc2C1(C)C (stereo not drawn) | i | -7.0 | i | i | i
O=C(COC(=O)C1COc2ccccc2O1)Nc1cccc(S(=O)(=O)N2CCCCC2)c1 (stereo not drawn) | i | i | i | i | i
O=C(O)c1ccccc1C(=O)NCCc1c(C(=O)O)[nH]c2ccc(Cl)cc12 | i | i | 10.1 | i | i
CCC(C)n1c(SCC(=O)Nc2ccccc2C(F)(F)F)nc2ccsc2c1=O (stereo not drawn) | i | i | i | i | i
CN(Cc1ccccc1)CC(O)COc1ccc(CNCCOc2cccnc2)cc1 (stereo not drawn) | i | i | i | i | i
NC(=O)c1sc(=S)n2c1[nH]c(=O)c1sccc12 | i | i | 8.2 | i | i
Nc1nc(N)c2cc(Sc3ccc4ccccc4c3)ccc2n1 | i | 157 | i | i | i
COC(=O)c1cc(NCc2ccccc2F)ccc1N1CCOCC1 | 15 | i | i | i | i
O=C(NCc1cccc(CNC(=O)C(=O)NCC2CCCO2)c1)C(=O)NCC1CCCO1 (stereo not drawn) | i | i | i | i | i
Cc1cc2ncn(CCC(=O)NC3CCCC3)c2cc1C | i | i | i | i | i
CCOC(=O)c1cc2c(=O)n3cccc(C)c3nc2n(CCCOC)c1=NC(=O)c1cccnc1 | i | i | 10 | i | i
Cc1cc(C)c(S(=O)(=O)N2CCOC2CNC(=O)C(=O)NCCc2ccc(S(N)(=O)=O)cc2)c(C)c1 (stereo not drawn) | i | i | i | i | i
COC(=O)c1cccc(Nc2c3c(nc4ccccc24)CCC3)c1 | i | i | 8.1 | i | i
CCC(=O)N1N=C(c2cccs2)CC1c1ccco1 (stereo not drawn) | i | 13 | i | i | i
COc1ccc(-c2nnc3ccc(SC)nn23)cc1 | i | i | 8.2 | i | i
OCCN(CCO)c1nc(N2CCCCC2)c2nc(N(CCO)CCO)nc(N3CCCCC3)c2n1 | 12 | i | i | i | i
CCCn1c(C(C)Nc2nc(-c3cccc(Br)c3)cs2)nc2ccccc21 (stereo not drawn) | i | i | 7.9 | i | i
COc1ccccc1-n1c(C)c2c(OC)cccc(=O)c2c1C | i | i | 9.2 | i | i
O=C(NCc1cccs1)c1cccc(S(=O)(=O)N2CCCCC2)c1 | i | i | i | i | i
O=C(O)[C@@H]1CSC2c3ccccc3C(=O)N21 (stereo partly drawn) | 25 | i | i | i | i
CCC(C)NC(=O)[C@H]1N2C(=O)c3ccccc3C2SC1(C)C (stereo partly drawn) | i | i | i | i | i
CCOC(=O)/C(N=Nc1sc(C(=O)OCC)c(C)c1C(=O)OCC)=C(\C)O | i | i | i | i | i
COc1ccc(OC)c(CCNC(=O)CC2Oc3ccccc3NC2=O)c1 (stereo not drawn) | i | i | i | i | i
CCOC(=O)c1c(N)sc(=S)c2c1CCC2 | 12 | i | i | i | i
Cc1cccn2c(=O)c3cc(C(=O)NCCc4ccccc4)c(=N)n(Cc4ccco4)c3nc12 | i | i | 9.1 | i | i
SMILES | IMP-1 inh | MEKK2wt PB1 HTS | VIM-2 inh | MEKK2 mut-MEK5 | MEKK3 PB1 HTS
Cc1ccc(-c2nc(N)sc2C)cc1 | i | i | i | i | i
CCOC(=O)C1CCCN(S(=O)(=O)c2ccccc2)C1 (stereo not drawn) | i | i | i | i | i
Cc1nc2nc(SCC(=O)N3CCOCC3)nn2c(C)c1Cc1c(F)cccc1Cl | i | 2.0[inhibitor] | i | i | 2.0[inhibitor]
CC(C)(C)c1cc[n+](C2=C([O-])c3ccccc3C(=O)/C2=N\S(=O)(=O)c2cccs2)cc1 | 7.0 | i | i | i | i
COc1ccccc1CNC(=O)[C@@H]1CCCN1S(=O)(=O)c1ccc(Cl)cc1 | i | i | i | i | i
Cn1cnnc1SCc1ccc(C(=O)n2ncc(C#N)c2N)cc1 | i | i | i | i | i
O=C(Nc1nc2ccsc2c(=O)s1)c1ccco1 | i | i | i | i | i
COc1ccccc1-n1c([S-])c(C(=O)Nc2ccccc2C(F)(F)F)[n+]2ccc(C(=O)NCCO)cc12 | i | i | i | i | i
Cc1cc2ccccc2n1CCNC(=O)C(C)(C)C | nt | i | nt | i | i
